This is an account of results in ChEMBL document CHEMBL2346610, “N-Alkyldeoxynojirimycin derivatives with novel terminal tertiary amide substitution for treatment of bovine viral diarrhea virus (BVDV), Dengue, and Tacaribe virus infections” (Bioorg Med Chem Lett, 2013).

Each structure is given as a SMILES string. Calls of active or inactive are those of the source. The rule behind the calls is not given here.

Series [1] can be described thus: Cytotoxicity against human Huh7.5 cells by MTT assay. Type of series: cell-based, Huh-7. For orientation: Tetrazolium assays rely on reduction of a dye to a coloured formazan, in cell work by metabolically active cells.
Series [2] is described as follows: Cytotoxicity against BHK cells by MTT assay. Type of series: cell-based, Mesocricetus auratus. Particulars: hamster.
Series [3] has as its system Tacaribe virus. The experiment in a line: Antiviral activity against Tacaribe virus infected in human Huh7.5 cells. It counts as functional, organism-based. Particulars: Mammarenavirus tacaribeense, Huh-7.
A short description of series [4]: Cytotoxicity against MDBK cells by MTT assay. Type of series: cell-based, Bos taurus. Particulars: cattle. In outline: (§1)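 Assays were run in MDBK cells. BVDV antiviral activity was measured by virus yield reduction and reported as EC50. Cytotoxicity was measured by MTT assay and reported as CC50.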
Series [5] deals with Dengue virus. Nature of the series: Antiviral activity against Dengue virus infected in BHK cells. Type of series: functional, organism-based.
Series [6] relates to Bovine viral diarrhea virus 1. The experiment in a line: Antiviral activity against BVDV infected in MDBK cells assessed as reduction of viral yield. It counts as functional, organism-based. Particulars: Bovine viral diarrhea virus isolates and strains. The procedure, abridged: as §1
Series [7] has as its system Bovine viral diarrhea virus 1. Nature of the series: Reduction of BVDV E2 protein mobility rate infected in MDBK cells at EC50 after 22 hrs by Western blot analysis. It counts as functional, organism-based. The procedure, abridged: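 MDBK cells were infected with BVDV at MOI 1 for 1 h, then mock-treated or compound-treated. Cells were harvested 22 h post-infection. Lysates were run on electrophoresis and Western blotted, detecting BVDV E2 glycoprotein and β-actin loading control simultaneously.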
In general terms: In western blotting, separated proteins are transferred to a membrane and probed.

One may read the CC50 as the concentration at which the toxic effect on the cells reaches its halfway point. A higher CC50 goes with better tolerance by the cells. Usually EC50 stands for the concentration giving half of the maximal effect. In the case of `CC1CCCCC1N(CCCCCCN1C[C@H](O)[C@@H](O)[C@H](O)[C@H]1CO)C(=O)OC(C)(C)C` (stereo partly specified), the CC50 in series [1] was determined as 240 µM; in series [2] it was 230 µM; in series [4] it was 250 µM. Further, the values for the EC50 in series [3], in series [5] and in series [6] were 0.3 µM, 0.3 µM and 0.4 µM, respectively. Also, the outcome in series [7] was Active.

On to `CC1CCCCC1NCCCCCCN1C[C@H](O)[C@@H](O)[C@H](O)[C@H]1CO` (stereo partly specified), for which the CC50 in series [4] was more than 500 µM. The EC50 in series [6] was more than 100 µM. In series [7], the outcome was inactive.

`CC(C)(C)C(=O)N(CCCCCCN1C[C@H](O)[C@@H](O)[C@H](O)[C@H]1CO)c1cc(F)ccc1F`: the CC50 in series [1], in series [2] and in series [4] was more than 500 µM each time. Besides, the EC50 in series [3] came out at 0.62 µM; in series [5], 5.4 µM; in series [6], 0.4 µM.

Take `CC(C)(C)C(=O)N(CCCCCCN1C[C@H](O)[C@@H](O)[C@H](O)[C@H]1CO)C1CC1`: the CC50 in series [2] and in series [4] was more than 500 µM in each case. In addition, the EC50 in series [5] stood at 8.8 µM; in series [6] it was 3.75 µM. Besides, in series [7], the result was Active.

As for `CC(C)(C)C(=O)N(CCCCCCN1C[C@H](O)[C@@H](O)[C@H](O)[C@H]1CO)C1CCCCCCC1`, the figures for the CC50 in series [1], in series [2] and in series [4] were 150 µM, 208 µM and 270 µM, respectively. For the same molecule, the EC50 in series [3] was determined as 0.29 µM; in series [5], 0.8 µM; in series [6], 0.24 µM.

On to `CC(C)(C)C(=O)N(CCCCCCN1C[C@H](O)[C@@H](O)[C@H](O)[C@H]1CO)C1CCCCC1`, for which the values for the CC50 in series [1], in series [2] and in series [4] were 500 µM, more than 500 µM and more than 500 µM, respectively. The EC50 in series [3] came to 0.2 µM; in series [5], 0.28 µM; in series [6], 0.2 µM. Besides, the outcome in series [7] was Active.

With `CC(=O)N(CCCCCCN1C[C@H](O)[C@@H](O)[C@H](O)[C@H]1CO)C1CCCCC1`, the CC50 in series [1], in series [2] and in series [4] was more than 500 µM throughout. Further, the EC50 in series [3] is 1 µM; in series [5] it was 14 µM; in series [6], 0.28 µM.

Consider `CC(C)(C)C(=O)N(CCCCCCN1C[C@H](O)[C@@H](O)[C@H](O)[C@H]1CO)c1ccc(F)cc1F`, for which the CC50 in series [1], in series [2] and in series [4] was more than 500 µM throughout. For the same molecule, the EC50 in series [3] was 2.5 µM; in series [5], 2.2 µM; in series [6], 0.25 µM. Also, the outcome in series [7] was Active.

In turn, `CC(=O)N(CCCCCCN1C[C@H](O)[C@@H](O)[C@H](O)[C@H]1CO)c1ccc(F)cc1F` displayed a CC50 in series [4] of more than 500 µM. The EC50 in series [6] was 6 µM. The result in series [7] was Active.

For `CC(C)(C)C(=O)N(CCCCCCN1C[C@H](O)[C@@H](O)[C@H](O)[C@H]1CO)C1CCCCCC1`, the CC50 in series [1], in series [2] and in series [4] was more than 500 µM throughout. Also, the EC50 in series [3] turned out to be 1 µM; in series [5], 0.8 µM; in series [6], 0.4 µM.

Turning to `CC(C)(C)C(=O)N(CCCCCCN1C[C@H](O)[C@@H](O)[C@H](O)[C@H]1CO)C1CCC1`, the CC50 in series [2] and in series [4] was more than 500 µM throughout. Moreover, the values for the EC50 in series [5] and in series [6] were 1.9 µM and 0.8 µM, respectively.

As to `CC(C)(C)C(=O)N(CCCCCCN1C[C@H](O)[C@@H](O)[C@H](O)[C@H]1CO)C1C2CC3CC(C2)CC1C3` (stereo partly specified), the values for the CC50 in series [1], in series [2] and in series [4] were 125 µM, 192 µM and 180 µM, respectively. Besides, the figures for the EC50 in series [3], in series [5] and in series [6] were 0.5 µM, 0.125 µM and 0.31 µM, respectively.

Take `CC(C)(C)CC(=O)N(CCCCCCN1C[C@H](O)[C@@H](O)[C@H](O)[C@H]1CO)C1CCCCC1`: the CC50 in series [1], in series [2] and in series [4] was more than 500 µM in each case. Moreover, the EC50 came to 0.4 µM in series [3], 1.5 µM in series [5] and 0.18 µM in series [6]. In series [7], the result was Active.

With `CC(C)(C)C(=O)N(CCCCCCN1C[C@H](O)[C@@H](O)[C@H](O)[C@H]1CO)C1CCCC1`, the CC50 in series [1], in series [2] and in series [4] was more than 500 µM in each case. The values for the EC50 in series [3], in series [5] and in series [6] were 4 µM, 2 µM and 0.85 µM, respectively.

For `CC(C)(C)C(=O)N(CCCCCCN1C[C@H](O)[C@@H](O)[C@H](O)[C@H]1CO)C12CC3CC(CC(C3)C1)C2`, the CC50 in series [1] was 170 µM; in series [2] it was more than 500 µM; in series [4], 420 µM. In addition, the EC50 in series [3] is 0.21 µM; in series [5], 1.38 µM; in series [6] it was 0.21 µM.

Consider `C[C@H]1CCCC[C@@H]1OCCCCCCN1C[C@H](O)[C@@H](O)[C@H](O)[C@H]1CO`, for which the EC50 in series [6] was determined as 3.3 µM.

Molecule `CC(=O)N(CCCCCCN1C[C@H](O)[C@@H](O)[C@H](O)[C@H]1CO)c1cc(F)ccc1F` had a CC50 in series [4] of more than 500 µM. In addition, the EC50 in series [6] was determined as 5 µM.

In series [4], `CC(C)(C)OC(=O)NCCCCCCN1C[C@H](O)[C@@H](O)[C@H](O)[C@H]1CO` showed a CC50 of more than 500 µM. In addition, the EC50 in series [6] turned out to be 2.5 µM. Further, the outcome in series [7] was Active.

Regarding `OC[C@@H]1[C@@H](O)[C@H](O)[C@@H](O)CN1CCCCCCN(C1CCCCC1)C1CCCCC1`, the CC50 in series [4] was more than 500 µM. In addition, the EC50 in series [6] was 6.3 µM. Also, the outcome in series [7] was Active.

On to `CC1CCCCC1N(CCCCCCN1C[C@H](O)[C@@H](O)[C@H](O)[C@H]1CO)C(=O)C(C)(C)C` (stereo partly specified), for which the CC50 in series [1] was 310 µM; in series [2], more than 500 µM; in series [4], more than 500 µM. Moreover, the EC50 in series [3] stood at 0.2 µM; in series [5], 0.32 µM; in series [6], 0.22 µM. Further, in series [7], the outcome was Active.
